Assay results taken from publication PMC12707241 (RSC Chemical Biology, 2025).
Where two headings read alike, the source gives them in different places.

Experiments:
[1] = test system: SIRT5; settings: cited from earlier work
[2] = test system: SIRT5; settings: cited from earlier work; remark: listed apart in the source
[3] = test system: HEK293 cells; experiment: Intracellular NAD+ level, HEK293 cells; type: cell-based, human; settings: HEK293, 1 mM, 6 h
In short: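 HEK293 cells (DMEM, 10% FBS, 37 °C, 5% CO2) incubated with 1 mM NR or NARH for 6 h. Harvested, counted by hemocytometer, pelleted, and extracted in ice-cold 7% perchloric acid (three vortex/ice-sonication cycles). NAD+ measured by enzymatic cycling assay. Three independent experiments ± SD; Student's t-test.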

[4] = physiological NAM concentrations

Row | SMILES | effect on deacetylase activity of SIRT5 [1, 4] | effect on desuccinylase activity of SIRT5 [2, 4] | intracellular NAD+ content [3] | effect on deacetylase activity of SIRT5 [1] | effect on desuccinylase activity of SIRT5 [2]
1 | NC(=O)c1cccnc1 [NAM, nicotinamide] | negligible changes | potently inhibit |  |  | 
2 | NC(=O)c1ccc[n+]([C@@H]2O[C@H](CO)[C@@H](O)[C@H]2O)c1 [NR, nicotinamide riboside] |  |  | nearly two-fold increase | selectively activates | negligible changes
